According to ChEMBL document CHEMBL1124558, “Differential effects of a series of hydroxamic acid derivatives on 5-lipoxygenase and cyclooxygenase from neutrophils and 12-lipoxygenase from platelets and their in vivo effects on inflammation and anaphylaxis” (J Med Chem, 1989):

Assays:
[1] = target: T1, Cyclooxygenase (Rattus norvegicus) (UniProt P35355+Q63921); assay: In vitro inhibitory activity against rat polymorphonuclear leukocyte Prostaglandin G/H synthase at 100 uM; type: protein assay
How it was run: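 Glycogen-elicited peritoneal PMNs from Sprague-Dawley rats were homogenized at 0 °C in 0.1 M Tris-HCl pH 8.2 with 10 μM NDGA. Compound (DMSO ≤0.1%) was preincubated 5 min at 37 °C, then 8 μM [14C]arachidonic acid with 4 mM glutathione and epinephrine was added for 10 min. TxB2 and PGF2α were measured by TLC and scintillation counting.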

[2] = target: T2, Polyunsaturated fatty acid 5-lipoxygenase (Homo sapiens, UniProt P09917); assay: In vitro inhibition of polymorphonuclear leukocyte derived human 5-lipoxygenase
T2 sequence (P09917 whole entry): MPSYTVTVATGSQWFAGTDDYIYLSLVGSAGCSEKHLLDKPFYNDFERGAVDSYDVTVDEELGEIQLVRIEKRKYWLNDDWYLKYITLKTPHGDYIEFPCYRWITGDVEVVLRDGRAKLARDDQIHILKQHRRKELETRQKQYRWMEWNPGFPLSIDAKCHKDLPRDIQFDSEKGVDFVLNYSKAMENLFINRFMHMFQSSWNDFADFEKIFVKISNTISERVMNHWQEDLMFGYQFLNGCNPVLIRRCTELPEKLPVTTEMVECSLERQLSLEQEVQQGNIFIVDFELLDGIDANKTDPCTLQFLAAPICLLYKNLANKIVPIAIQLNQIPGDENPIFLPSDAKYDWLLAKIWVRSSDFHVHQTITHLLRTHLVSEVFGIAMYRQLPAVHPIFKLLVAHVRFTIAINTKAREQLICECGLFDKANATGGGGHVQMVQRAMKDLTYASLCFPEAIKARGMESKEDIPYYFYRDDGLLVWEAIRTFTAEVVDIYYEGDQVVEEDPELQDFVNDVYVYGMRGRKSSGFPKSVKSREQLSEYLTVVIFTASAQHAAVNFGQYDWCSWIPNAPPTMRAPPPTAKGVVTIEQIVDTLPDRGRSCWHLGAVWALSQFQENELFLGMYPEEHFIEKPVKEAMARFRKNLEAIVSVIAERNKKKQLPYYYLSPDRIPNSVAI
How it was run: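 PMNs from venous blood of healthy volunteers, isolated by dextran sedimentation and Percoll gradient (>90% pure) and held in Ca/Mg PBS with 1 mg/mL glucose and 1 μM indomethacin. Challenged with calcium ionophore and [14C]arachidonic acid for 3 min. 5-HETE measured by TLC and scintillation counting; IC50 read graphically.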

[3] = target: T3, Polyunsaturated fatty acid 5-lipoxygenase (Rattus norvegicus, UniProt P12527); assay: In vitro inhibition of rat polymorphonuclear leukocyte 5-lipoxygenase
T3 sequence (P12527 whole entry): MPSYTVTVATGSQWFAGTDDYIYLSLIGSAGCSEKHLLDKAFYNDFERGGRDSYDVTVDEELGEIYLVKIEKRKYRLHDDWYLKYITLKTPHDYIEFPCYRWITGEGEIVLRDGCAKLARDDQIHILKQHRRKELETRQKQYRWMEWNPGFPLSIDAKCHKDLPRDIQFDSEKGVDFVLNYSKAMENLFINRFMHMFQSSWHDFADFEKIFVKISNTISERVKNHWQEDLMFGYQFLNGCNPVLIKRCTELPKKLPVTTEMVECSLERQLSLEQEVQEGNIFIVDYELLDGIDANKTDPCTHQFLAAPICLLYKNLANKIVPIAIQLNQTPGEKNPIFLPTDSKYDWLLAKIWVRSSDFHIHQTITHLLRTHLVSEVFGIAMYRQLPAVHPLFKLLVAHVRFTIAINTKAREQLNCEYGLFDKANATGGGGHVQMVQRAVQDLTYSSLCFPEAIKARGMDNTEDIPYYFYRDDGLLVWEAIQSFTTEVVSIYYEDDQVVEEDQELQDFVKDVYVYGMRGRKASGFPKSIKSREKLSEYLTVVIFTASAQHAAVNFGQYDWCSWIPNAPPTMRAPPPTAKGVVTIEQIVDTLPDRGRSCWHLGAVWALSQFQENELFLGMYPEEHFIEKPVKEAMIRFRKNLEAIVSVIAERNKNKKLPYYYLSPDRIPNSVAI
How it was run: (§1)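 Intact glycogen-elicited peritoneal PMNs pooled from 4–5 Sprague-Dawley rats (250 g), preincubated 5 min at 30 °C with compound in DMSO (≤0.1% final) plus 1 μM indomethacin. Challenge with [14C]arachidonic acid (4 μM) and A23187 (0.8 μM) for 3 min. Extraction, TLC, 5-HETE by scintillation counting.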

[4] = system: Mus musculus; assay: In vivo inhibition of mouse ear inflammation; type: functional; set-up: concentration or dose not given beside the values
How it was run: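 Compound or ethanol vehicle applied topically to one ear of male DBA/2J mice 60 min before arachidonic acid (2 mg/ear). […] Groups of 5 mice.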

[5] = target: T1, Cyclooxygenase (Rattus norvegicus); assay: Inhibition of Prostaglandin G/H synthase in rat polymorphonuclear leukocytes; type: cell-based; set-up: concentration or dose not given beside the values; settings: concentration not given here
How it was run: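 Homogenate of glycogen-elicited rat peritoneal PMNs in 0.1 M Tris-HCl pH 8.2 with 10 μM NDGA, preincubated 5 min at 37 °C with compound (≤0.1% DMSO). [14C]arachidonic acid (8 μM) added with 4 mM glutathione and epinephrine; 10 min reaction. TxB2 and PGF2α separated by TLC and counted.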

[6] = system: Cavia porcellus; assay: In vivo inhibitory activity against guinea pig systemic anaphylaxis when administered a compound dose (200 mg/kg) perorally; type: functional; settings: po
How it was run: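 Male Hartley guinea pigs sensitised ip with ovalbumin (2.7 mg/kg) plus LPS adjuvant, then challenged 2 weeks later with 1% ovalbumin aerosol for 30 s. Pretreated with pyrilamine, indomethacin and propranolol 20 min before challenge. Compound given in PEG 400 1 h before challenge.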

[7] = target: T4, Polyunsaturated fatty acid 5-lipoxygenase (Rattus norvegicus) (UniProt P12527); assay: In vitro inhibitory activity against polymorphonuclear leukocyte 5-lipoxygenase in rat cell at 1 uM; how it was run: as §1
T4 sequence (whole entry): T3 sequence (P12527 whole entry)

[8] = target: T4, Polyunsaturated fatty acid 5-lipoxygenase (Rattus norvegicus); assay: In vitro inhibitory activity against polymorphonuclear leukocyte 5-lipoxygenase in rat cell at 10 uM; how it was run: as §1
[9] = target: T5, Arachidonate 12-lipoxygenase (Rattus norvegicus) (UniProt Q02759); assay: In vitro inhibitory activity against rat platelet 12-lipoxygenase at 10 uM
T5 sequence (whole entry): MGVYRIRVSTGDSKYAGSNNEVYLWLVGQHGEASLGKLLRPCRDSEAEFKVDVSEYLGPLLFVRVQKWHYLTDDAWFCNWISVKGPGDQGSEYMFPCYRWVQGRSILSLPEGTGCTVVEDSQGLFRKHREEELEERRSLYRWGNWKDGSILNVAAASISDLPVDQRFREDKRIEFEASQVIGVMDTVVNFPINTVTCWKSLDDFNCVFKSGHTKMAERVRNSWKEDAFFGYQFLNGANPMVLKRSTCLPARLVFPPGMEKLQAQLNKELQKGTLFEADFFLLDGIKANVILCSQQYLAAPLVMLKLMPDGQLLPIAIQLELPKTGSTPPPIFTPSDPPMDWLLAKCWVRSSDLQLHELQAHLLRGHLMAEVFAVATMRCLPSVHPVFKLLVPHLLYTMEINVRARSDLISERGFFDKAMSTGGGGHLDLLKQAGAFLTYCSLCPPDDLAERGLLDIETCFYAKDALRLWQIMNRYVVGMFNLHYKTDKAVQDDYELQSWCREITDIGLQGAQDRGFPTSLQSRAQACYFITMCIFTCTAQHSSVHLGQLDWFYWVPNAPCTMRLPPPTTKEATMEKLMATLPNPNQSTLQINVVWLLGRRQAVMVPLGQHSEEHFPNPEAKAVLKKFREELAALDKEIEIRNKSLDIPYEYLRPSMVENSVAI
How it was run: (§2)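 Cell-free cytosolic 12-lipoxygenase from Sprague-Dawley rat platelets (0.4 mg/mL), preincubated 5 min at 30 °C with compound in DMSO (≤0.1% final), 25 mM Tris pH 7.4, 1 μM indomethacin, 100 μM glutathione; reaction started with 6 μM [14C]arachidonic acid and quenched with citric acid/NDGA after 3 min. 12-HETE isolated by TLC and counted by scintillation; % inhibition, duplicate.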

[10] = target: T6, Polyunsaturated fatty acid 5-lipoxygenase (Homo sapiens) (UniProt P09917); assay: In vitro inhibitory activity against polymorphonuclear leukocyte 5-lipoxygenase in human cell at 10 uM
T6 sequence (whole entry): T2 sequence (P09917 whole entry)
How it was run: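 Human PMNs from venous blood of a healthy volunteer (EDTA) were purified by dextran sedimentation, a Percoll gradient and NH4Cl red-cell lysis (>90% pure). They were held in Ca/Mg PBS with 1 mg/mL glucose and 1 μM indomethacin, then challenged with A23187 (0.8 μM) and [14C]arachidonic acid (4 μM) for 3 min. 5-HETE was measured by TLC and scintillation counting.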

[11] = target: T5, Arachidonate 12-lipoxygenase (Rattus norvegicus); assay: In vitro inhibitory activity against rat platelet 12-lipoxygenase at 100 uM; how it was run: as §2

SMILES | inhibition [1] | IC50 [2] | IC50 [3] | inhibition [5] | inhibition [7] | inhibition [8] | inhibition [9] | inhibition [10] | inhibition [11] | Inhibition [4] | inhibition in vivo at 200 mg/kg [6]
O=C(COc1ccccc1)N(O)CCc1ccccc1 | 65% | 1200 nM | 1000 nM | – | – | – | – | – | – | – | –
CC(C)Cc1ccc(C(C)C(=O)N(O)Cc2ccccc2)cc1 (stereo unspecified) | 20% | 2000 nM | 1000 nM | – | – | – | – | – | – | – | –
O=C(Cc1ccc(OCc2ccccc2)cc1)NO | – | – | – | 16% | 3% | – | – | – | – | – | –
COc1ccc(CCCC(=O)N(C)O)cc1 | – | 1300 nM | 300 nM | < 10% | – | – | – | – | – | 67% | 60%
CC(C)Cc1ccc(C(C)C(=O)N(Cc2ccccc2)OCc2ccccc2)cc1 (stereo unspecified) | – | – | – | 39% | – | < 10% | < 10% | < 10% | – | – | –
CCC(Cc1ccccc1)N(O)C(=O)Cc1ccc(OCc2ccccc2)cc1 (stereo unspecified) | – | 3000 nM | 2500 nM | 44% | – | – | – | – | < 10% | 38% | –
COc1ccc(CC(=O)N(O)CCc2ccccc2)cc1 | – | 2500 nM | 1000 nM | 48% | – | – | – | – | – | 51% | –
O=C(O)CCCN(O)C(=O)CCCc1ccccc1 | – | – | – | < 10% | – | 1% | – | – | 15% | 34% | –

Continued by falling IC50 [2], values first:

inhibition [1] | IC50 [2] | IC50 [3] | inhibition [5] | inhibition [7] | inhibition [8] | inhibition [9] | inhibition [10] | inhibition [11] | SMILES | Inhibition [4] | inhibition in vivo at 200 mg/kg [6]
30% | 1000 nM | 80 nM | – | – | – | – | – | – | CN(O)C(=O)Cc1cccc(OCc2ccc3ccccc3n2)c1 | 68% | –
– | 600 nM | 500 nM | < 10% | – | – | – | – | – | O=C(Cc1ccc(OCc2ccccc2)cc1)N(O)CCCc1ccccc1 | 12% | –
– | 500 nM | 300 nM | 44% | – | – | – | – | – | CCOC(=O)CCCN(O)C(=O)CCCc1ccccc1 | 54% | –
18% | 300 nM | 250 nM | – | – | – | – | – | – | O=C(CCOc1ccccc1)N(O)CCc1ccccc1 | – | –
– | 250 nM | 110 nM | < 10% | – | – | – | – | – | CN(O)C(=O)CCCCc1ccccc1 | 77% | 9%
– | 250 nM | 120 nM | – | – | – | – | – | – | COc1ccc(CCCC(=O)N(O)CCc2ccccc2)cc1 | 64% | 0%
– | 150 nM | 50 nM | 50% | – | – | – | – | – | O=C(CCCCc1ccccc1)N(O)Cc1ccccc1 | 52% | –
– | 130 nM | 150 nM | 18% | – | – | – | – | – | O=C(CCCc1ccccc1)N(O)Cc1ccccc1 | 51% | 0%
15% | 100 nM | 100 nM | – | – | – | – | – | – | O=C(CCc1ccccc1)N(O)CCCc1ccccc1 | 67% | 0%
– | 100 nM | 300 nM | < 10% | – | – | – | – | – | CC(C(=O)N(O)CCc1ccccc1)c1cccc(OCc2ccccc2)c1 (stereo unspecified) | – | –
